Test results as given in ChEMBL document CHEMBL2034859, “Simple, fast and efficient synthesis of β-keto esters from the esters of heteroaryl compounds, its antimicrobial study and cytotoxicity towards various cancer cell lines” (Bioorg Med Chem Lett, 2012).

Columns and labels:
PANC-1 [1] = experiment: Cytotoxicity against human PANC1 cells at 0.03 uM after 48 hrs by WST-1 assay; format: functional
Summary of the method: (§1)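 Cells from ATCC, grown in DMEM with 10% heat-inactivated FBS at 37 °C in humidified 5% CO2. Log-phase cells seeded at 5 × 10^3 cells/well and left to recover overnight, then exposed to varying compound concentrations for 48 h. Controls received medium with 0.2% DMSO vehicle. CCK-8 ([…]) reagent added at 5 µL/well for 2 h, then absorbance read.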

PANC-1 [2] = experiment: Cytotoxicity against human PANC1 cells at 0.1 uM after 48 hrs by WST-1 assay; format: functional; summary of the method: as §1
PANC-1 [3] = experiment: Cytotoxicity against human PANC1 cells at 0.3 uM after 48 hrs by WST-1 assay; format: functional; summary of the method: as §1
PANC-1 [4] = experiment: Cytotoxicity against human PANC1 cells at 1 uM after 48 hrs by WST-1 assay; format: functional; summary of the method: as §1
PANC-1 [5] = experiment: Cytotoxicity against human PANC1 cells at 3 uM after 48 hrs by WST-1 assay; format: functional; summary of the method: as §1
PANC-1 [6] = experiment: Cytotoxicity against human PANC1 cells at 30 uM after 48 hrs by WST-1 assay; format: functional; summary of the method: as §1
MCF-10A [7] = experiment: Cytotoxicity against human MCF10A cells at 0.01 uM after 48 hrs by WST1 assay; format: cell-based
MCF-10A [8] = experiment: Cytotoxicity against human MCF10A cells at 0.03 uM after 48 hrs by WST1 assay; format: cell-based
MCF-10A [9] = experiment: Cytotoxicity against human MCF10A cells at 0.1 uM after 48 hrs by WST1 assay; format: cell-based
MCF-10A [10] = experiment: Cytotoxicity against human MCF10A cells at 0.3 uM after 48 hrs by WST1 assay; format: cell-based
MCF-10A [11] = experiment: Cytotoxicity against human MCF10A cells at 1 uM after 48 hrs by WST1 assay; format: cell-based
MCF-10A [12] = experiment: Cytotoxicity against human MCF10A cells at 3 uM after 48 hrs by WST1 assay; format: cell-based
MCF-10A [13] = experiment: Cytotoxicity against human MCF10A cells at 10 uM after 48 hrs by WST1 assay; format: cell-based
MCF-10A [14] = experiment: Cytotoxicity against human MCF10A cells at 30 uM after 48 hrs by WST1 assay; format: cell-based
NCI-H460 = experiment: Cytotoxicity against human NCI-H460 cells after 48 hrs by WST-1 assay; format: functional, cell-based; conditions: NCI-H460, 48 h; summary of the method: as §1
HCT-116 = experiment: Cytotoxicity against human HCT116 cells after 48 hrs by WST-1 assay; format: functional, cell-based; conditions: HCT-116, 48 h
Summary of the method: (§2)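 Cells from ATCC were grown in DMEM with 10% heat-inactivated FBS at 37 °C in 5% CO2. Log-phase cells were seeded at 5 × 10^3 per well and left to recover overnight. They were then exposed to a range of compound concentrations for 48 h, with 0.2% DMSO as the vehicle control. CCK-8 (WST) reagent was added for 2 h and absorbance was measured.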

ACHN = experiment: Cytotoxicity against human ACHN cells after 48 hrs by WST-1 assay; format: functional, cell-based; summary of the method: as §2
Calu-1 [15] = experiment: Cytotoxicity against human Calu1 cells after 48 hrs by WST-1 assay; format: functional, cell-based; conditions: Calu-1, 48 h; summary of the method: as §2
PANC-1 [16] = experiment: Cytotoxicity against human PANC1 cells after 48 hrs by WST-1 assay; format: functional, cell-based; conditions: PANC-1, 48 h; summary of the method: as §1
MCF-10A [17] = experiment: Cytotoxicity against human MCF10A cells after 48 hrs by WST1 assay; format: cell-based
Calu-1 [18] = experiment: Cytotoxicity against human Calu1 cells at 0.01 uM after 48 hrs by WST-1 assay; format: functional; summary of the method: as §2
Calu-1 [19] = experiment: Cytotoxicity against human Calu1 cells at 0.03 uM after 48 hrs by WST-1 assay; format: functional; summary of the method: as §2
Calu-1 [20] = experiment: Cytotoxicity against human Calu1 cells at 0.1 uM after 48 hrs by WST-1 assay; format: functional; summary of the method: as §2
Calu-1 [21] = experiment: Cytotoxicity against human Calu1 cells at 0.3 uM after 48 hrs by WST-1 assay; format: functional; summary of the method: as §2
Calu-1 [22] = experiment: Cytotoxicity against human Calu1 cells at 1 uM after 48 hrs by WST-1 assay; format: functional; summary of the method: as §2
Calu-1 [23] = experiment: Cytotoxicity against human Calu1 cells at 3 uM after 48 hrs by WST-1 assay; format: functional; summary of the method: as §2
Calu-1 [24] = experiment: Cytotoxicity against human Calu1 cells at 30 uM after 48 hrs by WST-1 assay; format: functional; summary of the method: as §2

CCOC(=O)C(C)C(=O)c1cnccn1 (configuration not stated)
Activity (PANC-1 [1]): 10%
Activity (PANC-1 [2]): 13.6%
Activity (PANC-1 [3]): 15.9%
Activity (PANC-1 [4]): 29.2%
Activity (PANC-1 [5]): 67.8%
Activity (PANC-1 [6]): 100%
Activity (MCF-10A [7]): -15.2%
Activity (MCF-10A [8]): -14.1%
Activity (MCF-10A [9]): -9.5%
Activity (MCF-10A [10]): -6.8%
Activity (MCF-10A [11]): 6.3%
Activity (MCF-10A [12]): 24%
Activity (MCF-10A [13]): 39.1%
Activity (MCF-10A [14]): 82.8%
IC50 (NCI-H460): 3000 nM
IC50 (HCT-116): 1300 nM
IC50 (ACHN): 3000 nM
IC50 (Calu-1 [15]): 2800 nM
IC50 (PANC-1 [16]): 2900 nM
IC50 (MCF-10A [17]): 21200 nM
Activity (Calu-1 [18]): 1.5%
Activity (Calu-1 [19]): 2.9%
Activity (Calu-1 [20]): 6.7%
Activity (Calu-1 [21]): 9.4%
Activity (Calu-1 [22]): 22.8%
Activity (Calu-1 [23]): 60.8%
Activity (Calu-1 [24]): 99.2%
